Experimental findings from ChEMBL document CHEMBL5046217, “Discovery of New Imidazo[2,1-b]thiazole Derivatives as Potent Pan-RAF Inhibitors with Promising In Vitro and In Vivo Anti-melanoma Activity” (J Med Chem, 2021) are described below.

In data set [1] the test system is Malme-3M. In words: Antiproliferative activity against human Malme-3M cells assessed as total growth inhibition measured after 48 hrs by SRB assay. On the technique in general: The SRB assay estimates cell density from bound dye.
For data set [2], the target named is Mitogen-activated protein kinase 14 (Homo sapiens, UniProt Q16539). The data set is described as follows: Inhibition of MAPK14 (unknown origin) incubated for 1 hr by qPCR analysis. In short, it runs like this: (§1)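 Competition binding assay. Kinases were either T7-phage-tagged (grown in an E. coli BL21-derived host) or expressed in HEK-293 cells and DNA-tagged. […] Bound kinase was eluted with non-biotinylated ligand and quantified by qPCR.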
(In qPCR the cycle at which signal appears reflects the starting amount.)

A further data set in a line: in vitro. To be noted: human, BJ cells and Malme-3M cells.
The nature of data set [3]: Cytotoxicity against human L132 cells assessed as cell growth inhibition incubated for 48 hrs by MTT assay. The data set is classed as toxicity, cell-based.
The subject of a further data set is NSCLC. The data set is described as follows: cells. Conditions: Homo sapiens, 48 h, read-out: INH.
Data set [4] in a line: Cytotoxicity against human BJ cells assessed as cell growth inhibition incubated for 48 hrs by MTT assay. It is filed as toxicity, cell-based. In short, it runs like this: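 BJ1 normal skin fibroblasts were seeded at 10 × 10³ cells/well with compound in triplicate wells and grown in DMEM-F12 at 37 °C, 5% CO₂, across an eight-point dilution series. Growth inhibition was calculated as (1 − T/C) × 100, and IC50 was taken from the dose–response curve.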
In general terms: Tetrazolium dyes change colour on reduction, which living cells bring about.

Data set [5] concerns SK-MEL-28. The data set is described as follows: Antiproliferative activity against human SK-MEL-28 cells assessed as cell growth inhibition measured after 48 hrs by SRB assay. Conditions: SK-MEL-28, 48 h.
The subject of data set [6] is Panel leukemia (Carcinoma cell lines). The data set is described as follows: Antiproliferative activity against human Panel leukemia (Carcinoma cell lines) assessed as cell growth inhibition measured after 48 hrs by SRB assay.
Data set [7] addresses Fibroblast growth factor receptor 1 (Homo sapiens, UniProt P11362). The data set is described as follows: Inhibition of FGFR1 (unknown origin) incubated for 1 hr by qPCR analysis.
In the next data set the test system is SK-MEL-5. In words: Antiproliferative activity against human SK-MEL-5 cells assessed as total growth inhibition measured after 48 hrs by SRB assay. Conditions: SK-MEL-5, 48 h.
In data set [8] the test system is SK-MEL-28. The data set is described as follows: Antiproliferative activity against human SK-MEL-28 cells assessed as total growth inhibition measured after 48 hrs by SRB assay. To be noted: SK-MEL-28, 48 h.
Data set [9] deals with Panel leukemia (Carcinoma cell lines). The data set is described as follows: cells. Conditions: Homo sapiens, 48 h, read-out: INH.
In data set [10] the test system is Panel melanoma (Carcinoma cell lines). In words: cells. To be noted: Homo sapiens, 48 h, read-out: INH.
In data set [11] the target is Mitogen-activated protein kinase kinase kinase 20 (Homo sapiens, UniProt Q9NYL2). In words: Inhibition of ZAK (unknown origin) incubated for 1 hr by qPCR analysis. In short, it runs like this:
as §1

Data set [12] has as its target BDNF/NT-3 growth factors receptor (Homo sapiens, UniProt Q16620). In words: Inhibition of NTRK2 (unknown origin) incubated for 1 hr by qPCR analysis.
For a further data set, the system named is UACC-257. The data set is described as follows: Antiproliferative activity against human UACC-257 cells assessed as total growth inhibition measured after 48 hrs by SRB assay. Conditions: UACC-257, 48 h.
In a further data set the test system is MDA-MB-435. In words: Antiproliferative activity against human MDA-MB-435 cells assessed as total growth inhibition measured after 48 hrs by SRB assay. To be noted: MDA-MB-435, 48 h.
Data set [13] deals with Panel breast (Carcinoma cell lines). The data set is described as follows: Antiproliferative activity against human Panel breast (Carcinoma cell lines) assessed as cell growth inhibition measured after 48 hrs by SRB assay.
The target of data set [14] is Homeodomain-interacting protein kinase 1 (Homo sapiens, UniProt Q86Z02). The data set is described as follows: Inhibition of HIPK1 (unknown origin) incubated for 1 hr by qPCR analysis. In short, it runs like this:
as §1

Data set [15] relates to LOX IMVI. The data set is described as follows: Antiproliferative activity against human LOX IMVI cells assessed as cell growth inhibition measured after 48 hrs by SRB assay.
Data set [16] deals with LOX IMVI. In words: Antiproliferative activity against human LOX IMVI cells assessed as total growth inhibition measured after 48 hrs by SRB assay.
The subject of data set [17] is Malme-3M. The data set is described as follows: Antiproliferative activity against human Malme-3M cells assessed as cell growth inhibition measured after 48 hrs by SRB assay.
The subject of data set [18] is Panel renal (Carcinoma cell lines). In words: Antiproliferative activity against human Panel renal (Carcinoma cell lines) assessed as cell growth inhibition measured after 48 hrs by SRB assay.

Sequence of Mitogen-activated protein kinase 14 (Q16539 whole entry): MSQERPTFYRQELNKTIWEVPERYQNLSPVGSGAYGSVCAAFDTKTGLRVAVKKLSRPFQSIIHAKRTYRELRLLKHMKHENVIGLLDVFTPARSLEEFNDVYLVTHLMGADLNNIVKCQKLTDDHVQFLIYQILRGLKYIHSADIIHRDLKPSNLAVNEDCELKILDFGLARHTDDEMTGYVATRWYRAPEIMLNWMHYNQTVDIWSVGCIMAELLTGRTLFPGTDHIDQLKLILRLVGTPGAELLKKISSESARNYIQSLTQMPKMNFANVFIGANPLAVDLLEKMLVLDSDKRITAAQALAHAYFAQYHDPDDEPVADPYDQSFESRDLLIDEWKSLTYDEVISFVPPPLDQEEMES
Sequence of BDNF/NT-3 growth factors receptor (Q16620 whole entry): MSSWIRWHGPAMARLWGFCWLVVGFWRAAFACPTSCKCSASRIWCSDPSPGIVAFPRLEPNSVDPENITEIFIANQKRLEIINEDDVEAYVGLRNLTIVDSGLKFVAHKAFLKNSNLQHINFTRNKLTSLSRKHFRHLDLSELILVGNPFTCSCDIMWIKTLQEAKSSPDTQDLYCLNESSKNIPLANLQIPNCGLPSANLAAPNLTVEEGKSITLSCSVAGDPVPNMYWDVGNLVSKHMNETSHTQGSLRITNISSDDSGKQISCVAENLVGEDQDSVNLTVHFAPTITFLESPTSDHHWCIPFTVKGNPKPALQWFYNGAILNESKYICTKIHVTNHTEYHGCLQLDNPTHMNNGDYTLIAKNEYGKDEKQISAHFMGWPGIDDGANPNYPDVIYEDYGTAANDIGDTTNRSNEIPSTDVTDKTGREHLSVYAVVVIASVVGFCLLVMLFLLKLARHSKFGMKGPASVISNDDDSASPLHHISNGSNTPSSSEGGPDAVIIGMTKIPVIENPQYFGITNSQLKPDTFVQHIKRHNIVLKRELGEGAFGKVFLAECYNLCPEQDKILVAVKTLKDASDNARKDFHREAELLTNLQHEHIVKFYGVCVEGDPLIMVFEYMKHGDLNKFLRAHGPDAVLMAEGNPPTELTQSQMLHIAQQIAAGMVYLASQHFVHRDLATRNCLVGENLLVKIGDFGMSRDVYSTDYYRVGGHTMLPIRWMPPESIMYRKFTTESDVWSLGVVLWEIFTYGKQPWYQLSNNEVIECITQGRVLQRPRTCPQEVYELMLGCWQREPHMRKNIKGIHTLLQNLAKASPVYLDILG
Sequence of Fibroblast growth factor receptor 1 (P11362 whole entry): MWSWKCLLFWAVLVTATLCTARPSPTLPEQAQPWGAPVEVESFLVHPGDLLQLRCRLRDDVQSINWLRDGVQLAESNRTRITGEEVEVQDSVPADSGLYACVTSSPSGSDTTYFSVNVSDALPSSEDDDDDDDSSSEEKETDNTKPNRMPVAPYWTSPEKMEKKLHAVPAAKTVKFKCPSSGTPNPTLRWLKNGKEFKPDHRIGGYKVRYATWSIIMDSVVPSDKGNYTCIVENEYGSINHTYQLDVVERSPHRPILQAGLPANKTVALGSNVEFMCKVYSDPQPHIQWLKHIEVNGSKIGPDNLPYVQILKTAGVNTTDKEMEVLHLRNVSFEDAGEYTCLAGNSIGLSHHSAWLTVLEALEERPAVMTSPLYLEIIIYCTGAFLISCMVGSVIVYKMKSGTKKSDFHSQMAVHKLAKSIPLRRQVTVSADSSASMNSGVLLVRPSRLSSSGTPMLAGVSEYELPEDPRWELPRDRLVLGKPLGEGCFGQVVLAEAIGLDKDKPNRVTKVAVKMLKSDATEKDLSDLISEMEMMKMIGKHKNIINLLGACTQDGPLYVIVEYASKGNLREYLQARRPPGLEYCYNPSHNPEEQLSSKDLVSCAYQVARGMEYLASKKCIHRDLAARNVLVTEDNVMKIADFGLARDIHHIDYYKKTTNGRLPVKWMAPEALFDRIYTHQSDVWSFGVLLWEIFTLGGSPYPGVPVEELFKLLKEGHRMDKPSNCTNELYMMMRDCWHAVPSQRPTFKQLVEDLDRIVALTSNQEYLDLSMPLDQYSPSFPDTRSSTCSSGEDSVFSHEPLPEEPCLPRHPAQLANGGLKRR
Sequence of Mitogen-activated protein kinase kinase kinase 20 (Q9NYL2 whole entry): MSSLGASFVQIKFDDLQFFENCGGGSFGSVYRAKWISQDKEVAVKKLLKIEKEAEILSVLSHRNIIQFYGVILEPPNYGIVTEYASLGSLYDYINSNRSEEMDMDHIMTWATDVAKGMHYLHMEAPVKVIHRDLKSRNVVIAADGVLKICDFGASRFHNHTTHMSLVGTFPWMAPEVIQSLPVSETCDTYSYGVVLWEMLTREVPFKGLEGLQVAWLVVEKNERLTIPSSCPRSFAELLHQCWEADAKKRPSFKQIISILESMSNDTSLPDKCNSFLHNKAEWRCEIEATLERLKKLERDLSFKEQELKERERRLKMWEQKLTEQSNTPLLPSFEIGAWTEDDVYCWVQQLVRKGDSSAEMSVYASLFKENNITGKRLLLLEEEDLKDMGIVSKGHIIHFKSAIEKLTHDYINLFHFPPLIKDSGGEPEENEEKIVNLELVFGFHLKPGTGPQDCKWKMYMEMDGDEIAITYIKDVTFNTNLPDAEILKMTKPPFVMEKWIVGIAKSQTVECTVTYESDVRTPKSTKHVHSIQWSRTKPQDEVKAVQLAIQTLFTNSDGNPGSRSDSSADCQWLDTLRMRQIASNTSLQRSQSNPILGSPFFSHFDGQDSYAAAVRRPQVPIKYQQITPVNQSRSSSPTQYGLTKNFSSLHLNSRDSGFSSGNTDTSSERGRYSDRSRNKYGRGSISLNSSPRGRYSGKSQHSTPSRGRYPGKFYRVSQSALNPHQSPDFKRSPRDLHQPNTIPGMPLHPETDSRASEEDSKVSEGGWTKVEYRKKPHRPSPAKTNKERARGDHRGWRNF
Sequence of Homeodomain-interacting protein kinase 1 (Q86Z02 whole entry): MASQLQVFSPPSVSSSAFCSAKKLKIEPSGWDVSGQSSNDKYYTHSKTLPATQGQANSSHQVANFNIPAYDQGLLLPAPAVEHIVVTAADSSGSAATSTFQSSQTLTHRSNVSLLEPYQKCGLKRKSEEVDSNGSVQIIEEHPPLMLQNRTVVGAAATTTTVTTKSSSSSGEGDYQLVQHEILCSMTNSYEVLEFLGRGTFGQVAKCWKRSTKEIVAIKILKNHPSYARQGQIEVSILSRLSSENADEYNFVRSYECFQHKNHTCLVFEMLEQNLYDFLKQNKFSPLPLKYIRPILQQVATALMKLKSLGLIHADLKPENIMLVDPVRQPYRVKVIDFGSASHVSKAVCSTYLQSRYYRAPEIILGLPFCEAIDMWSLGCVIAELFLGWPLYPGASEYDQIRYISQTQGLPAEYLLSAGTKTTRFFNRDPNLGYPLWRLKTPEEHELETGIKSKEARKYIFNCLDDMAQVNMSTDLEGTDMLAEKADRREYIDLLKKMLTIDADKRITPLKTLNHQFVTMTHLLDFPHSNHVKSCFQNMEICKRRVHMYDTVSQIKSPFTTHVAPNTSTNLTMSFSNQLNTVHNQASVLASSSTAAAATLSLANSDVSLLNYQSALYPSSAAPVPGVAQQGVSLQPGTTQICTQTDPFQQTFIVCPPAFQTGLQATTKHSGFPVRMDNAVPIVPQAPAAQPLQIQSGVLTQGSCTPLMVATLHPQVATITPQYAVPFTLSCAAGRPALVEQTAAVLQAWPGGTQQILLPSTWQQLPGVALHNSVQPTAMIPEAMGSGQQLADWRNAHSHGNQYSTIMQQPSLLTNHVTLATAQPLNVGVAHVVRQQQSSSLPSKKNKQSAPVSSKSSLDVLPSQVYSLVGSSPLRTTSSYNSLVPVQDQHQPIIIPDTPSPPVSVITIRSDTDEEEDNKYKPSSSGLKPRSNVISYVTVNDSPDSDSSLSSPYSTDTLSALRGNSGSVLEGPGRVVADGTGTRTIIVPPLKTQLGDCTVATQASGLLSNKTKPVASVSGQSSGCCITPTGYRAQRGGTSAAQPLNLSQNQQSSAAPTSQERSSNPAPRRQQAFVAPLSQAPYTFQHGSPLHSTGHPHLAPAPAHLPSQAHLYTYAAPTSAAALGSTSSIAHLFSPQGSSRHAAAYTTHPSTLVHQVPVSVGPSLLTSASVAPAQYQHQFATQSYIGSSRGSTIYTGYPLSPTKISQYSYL

As for `O=S(=O)(NCCCNc1nccc(-c2c(-c3cccc(O)c3)nc3sccn23)n1)c1cccc(F)c1`, the TGI (in general, the concentration at which net growth stops) is 7.86 µM with Malme-3M [1]; 2.28 µM in the data set with SK-MEL-5; 6.86 µM with SK-MEL-28 [8]; more than 100 µM with UACC-257; 6.51 µM with MDA-MB-435; 5.82 µM in the data set on LOX IMVI [16]. Also, the IC50 (in general, the concentration needed to halve the response being measured) was determined as 1.78 µM in [2]; 2.29 µM in the data set on SK-MEL-28 [5]; 2.04 µM in [6]; 10.6 µM in data set [7]; 10.3 µM in data set [11]; 10.3 µM in data set [12]. In addition, the IC50 in data set [13] turned out to be 2.41 µM; in data set [14], 4.88 µM; with LOX IMVI [15] it was 1.91 µM; in the data set on Malme-3M [17], 2.6 µM; in [18], 2.93 µM. Besides, the selectivity ratio in the data set “in vitro” amounted to 17.4. In addition, the results for the IC50 at 48 h in data set [3] and in [4] were 56.3 µM and 45.2 µM, respectively. The inhibition at 10 µM is 83.1% in the data set on NSCLC, 93.8% in [9] and 101% in data set [10].
